How the values were obtained:
[1] = molecular target: Prothrombin (Homo sapiens, UniProt P00734); test: Inhibition of human thrombin
[2] = molecular target: Cathepsin S (Homo sapiens, UniProt P25774); test: Inhibition of human cathepsin S
[3] = molecular target: Plasminogen (Homo sapiens, UniProt P00747); test: Inhibition of human plasmin
[4] = molecular target: T1, Neutrophil elastase (Homo sapiens) (UniProt P08246); test: (§1) Inhibition of human neutrophil elastase
T1 sequence (whole entry): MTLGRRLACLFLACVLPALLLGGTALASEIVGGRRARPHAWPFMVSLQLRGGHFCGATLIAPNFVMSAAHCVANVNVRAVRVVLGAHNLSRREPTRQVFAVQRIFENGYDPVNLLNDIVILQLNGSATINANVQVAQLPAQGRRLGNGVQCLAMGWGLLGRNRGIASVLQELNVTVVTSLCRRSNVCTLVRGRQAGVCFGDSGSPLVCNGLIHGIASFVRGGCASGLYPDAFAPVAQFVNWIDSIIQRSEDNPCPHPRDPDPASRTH

[5] = molecular target: T2, Neutrophil elastase (Homo sapiens, UniProt P08246); test: as §1
T2 sequence (P08246 whole entry): T1 sequence (whole entry)

[6] = test system: Hepatitis C virus; test: Ratio of EC90 for Hepatitis C virus genotype 1b NS3/4A protease D168A mutant to EC90 Hepatitis C virus genotype 1b wild type NS3/4A protease; parameters: species or system Hepatitis C virus subtype 1b
In short: (§2)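 Genotype 1b NS3 protease enzyme panel: wild type plus resistance mutants A156T, R155K, D168V, V36M, A156S, V170A and D168A. […] Resistance is expressed as the fold increase of each mutant's value over the wild-type value.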

[7] = test system: Hepatitis C virus; test: Ratio of EC50 for Hepatitis C virus genotype 1b NS3/4A protease D168A mutant to EC50 Hepatitis C virus genotype 1b wild type NS3/4A protease; parameters: species or system Hepatitis C virus subtype 1b; in short: as §2
[8] = test system: Hepatitis C virus; test: Ratio of EC90 for Hepatitis C virus genotype 1b NS3/4A protease V170A mutant to EC90 Hepatitis C virus genotype 1b wild type NS3/4A protease; parameters: species or system Hepatitis C virus subtype 1b; in short: as §2
[9] = test system: Hepatitis C virus; test: Ratio of EC50 for Hepatitis C virus genotype 1b NS3/4A protease V170A mutant to EC50 Hepatitis C virus genotype 1b wild type NS3/4A protease; parameters: species or system Hepatitis C virus subtype 1b; in short: as §2
[10] = test system: Hepatitis C virus; test: Inhibition of Hepatitis C virus genotype 1b NS3/4A protease V170A mutant; parameters: species or system Hepatitis C virus subtype 1b
In short: (§3)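 Panel of genotype 1b NS3 protease enzymes (wild type and mutants). IC50 and IC90 are averages ± standard error from 2 independent assays. Fold change versus wild type given in parentheses.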

[11] = test system: Hepatitis C virus; test: Ratio of EC90 for Hepatitis C virus genotype 1b NS3/4A protease A156S mutant to EC90 Hepatitis C virus genotype 1b wild type NS3/4A protease; parameters: species or system Hepatitis C virus subtype 1b; in short: as §2
[12] = test system: Hepatitis C virus; test: Inhibition of Hepatitis C virus genotype 1b NS3/4A protease A156S mutant; parameters: species or system Hepatitis C virus subtype 1b; in short: as §3
[13] = test system: Hepatitis C virus; test: Ratio of EC90 for Hepatitis C virus genotype 1b NS3/4A protease V36M mutant to EC90 Hepatitis C virus genotype 1b wild type NS3/4A protease; parameters: species or system Hepatitis C virus subtype 1b; in short: as §2
[14] = test system: Hepatitis C virus; test: Ratio of EC50 for Hepatitis C virus genotype 1b NS3/4A protease V36M mutant to EC50 Hepatitis C virus genotype 1b wild type NS3/4A protease; parameters: species or system Hepatitis C virus subtype 1b; in short: as §2
[15] = test system: Hepatitis C virus; test: Inhibition of Hepatitis C virus genotype 1b NS3/4A protease V36M mutant; parameters: species or system Hepatitis C virus subtype 1b; in short: as §3
[16] = test system: Hepatitis C virus; test: Ratio of EC90 for Hepatitis C virus genotype 1b NS3/4A protease D168V mutant to EC90 Hepatitis C virus genotype 1b wild type NS3/4A protease; parameters: species or system Hepatitis C virus subtype 1b; in short: as §2
[17] = test system: Hepatitis C virus; test: Inhibition of Hepatitis C virus genotype 1b NS3/4A protease D168V mutant; parameters: species or system Hepatitis C virus subtype 1b; in short: as §3
[18] = test system: Hepatitis C virus; test: Inhibition of Hepatitis C virus genotype 1b NS3/4A protease D168A mutant; parameters: species or system Hepatitis C virus subtype 1b; in short: as §3
[19] = test system: Hepatitis C virus; test: Inhibition of Hepatitis C virus genotype 1b NS3/4A protease R155K mutant; parameters: species or system Hepatitis C virus subtype 1b; in short: as §3
[20] = test system: Hepatitis C virus; test: Ratio of EC90 for Hepatitis C virus genotype 1b NS3/4A protease A156T mutant to EC90 Hepatitis C virus genotype 1b wild type NS3/4A protease; parameters: species or system Hepatitis C virus subtype 1b; in short: as §2
[21] = test system: Hepatitis C virus; test: Ratio of EC50 for Hepatitis C virus genotype 1b NS3/4A protease A156T mutant to EC50 Hepatitis C virus genotype 1b wild type NS3/4A protease; parameters: species or system Hepatitis C virus subtype 1b; in short: as §2
[22] = test system: Hepatitis C virus; test: Inhibition of Hepatitis C virus genotype 1b NS3/4A protease A156T mutant; parameters: species or system Hepatitis C virus subtype 1b; in short: as §3
[23] = test system: Hepatitis C virus; test: Inhibition of Hepatitis C virus genotype 1b wild type NS3/4A protease; parameters: species or system Hepatitis C virus subtype 1b; in short: as §3
[24] = test system: Hepatitis C virus; test: Ratio of EC50 for Hepatitis C virus genotype 1b NS3/4A protease A156S mutant to EC50 Hepatitis C virus genotype 1b wild type NS3/4A protease; parameters: species or system Hepatitis C virus subtype 1b; in short: as §2
[25] = test system: Hepatitis C virus; test: Ratio of EC50 for Hepatitis C virus genotype 1b NS3/4A protease D168V mutant to EC50 Hepatitis C virus genotype 1b wild type NS3/4A protease; parameters: species or system Hepatitis C virus subtype 1b; in short: as §2
[26] = test system: Hepatitis C virus; test: Ratio of EC90 for Hepatitis C virus genotype 1b NS3/4A protease R155K mutant to EC90 Hepatitis C virus genotype 1b wild type NS3/4A protease; parameters: species or system Hepatitis C virus subtype 1b; in short: as §2
[27] = test system: Hepatitis C virus; test: Ratio of EC50 for Hepatitis C virus genotype 1b NS3/4A protease R155K mutant to EC50 Hepatitis C virus genotype 1b wild type NS3/4A protease; parameters: species or system Hepatitis C virus subtype 1b; in short: as §2
[28] = test system: Huh-7; test: Cytotoxicity against human HuH7 cells; assay type: cell-based
In short: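 Huh7 cytotoxicity measured together with the replicon antiviral assay, by extraction and amplification of ribosomal RNA. Each concentration run in triplicate and reported as mean.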

[29] = test system: Hepatitis C virus; test: Antiviral activity against Hepatitis C virus infected in human HuH7 cells assessed as viral RNA replication; assay type: functional, organism-based, Hepacivirus hominis; details: Huh-7
In short: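 Subgenomic HCV replicon in Huh7 cells; inhibition of HCV RNA replication measured by extraction and amplification of HCV RNA. Each concentration run in triplicate and reported as mean; EC50 derived.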

Sequence of Plasminogen (P00747 97-580 limits assumed): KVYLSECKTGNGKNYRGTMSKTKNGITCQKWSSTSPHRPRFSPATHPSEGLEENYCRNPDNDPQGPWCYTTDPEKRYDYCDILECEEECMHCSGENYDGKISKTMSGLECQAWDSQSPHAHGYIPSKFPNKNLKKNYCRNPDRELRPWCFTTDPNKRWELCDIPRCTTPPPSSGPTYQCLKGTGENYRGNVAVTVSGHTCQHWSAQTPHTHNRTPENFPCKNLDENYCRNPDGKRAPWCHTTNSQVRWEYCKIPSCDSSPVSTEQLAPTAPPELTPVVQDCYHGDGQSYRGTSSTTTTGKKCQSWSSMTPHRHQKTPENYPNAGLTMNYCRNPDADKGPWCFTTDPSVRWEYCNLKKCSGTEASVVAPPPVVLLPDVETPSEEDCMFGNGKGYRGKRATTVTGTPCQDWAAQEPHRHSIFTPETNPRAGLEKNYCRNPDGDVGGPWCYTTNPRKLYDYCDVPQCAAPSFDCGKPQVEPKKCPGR
Sequence of Plasminogen (P00747 581-810 limits assumed): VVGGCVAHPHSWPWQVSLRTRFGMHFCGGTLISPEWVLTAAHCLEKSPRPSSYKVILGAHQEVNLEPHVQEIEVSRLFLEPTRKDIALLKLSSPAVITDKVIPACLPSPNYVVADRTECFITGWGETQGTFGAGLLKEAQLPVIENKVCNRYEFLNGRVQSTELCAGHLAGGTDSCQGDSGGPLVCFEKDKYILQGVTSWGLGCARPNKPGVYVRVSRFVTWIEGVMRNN

Row | SMILES | IC50 [1] | IC90 [1] | IC50 [2] | IC90 [2] | IC50 [3] | IC90 [4] | Ratio [6] | Ratio EC50 [7] | Ratio [8] | Ratio EC50 [9] | EC50 [10] | EC90 [10] | Ratio [11] | EC50 [12] | EC90 [12] | Ratio [13] | Ratio EC50 [14] | EC50 [15] | EC90 [15] | Ratio [16] | also measured
1 | CC[C@@H]1C[C@]1(NC(=O)[C@@H]1C[C@@H]2CN1C(=O)[C@H](C(C)(C)C)NC(=O)OCC(C)(C)CCCCc1cccc3c1CN(C3)C(=O)O2)C(=O)NS(=O)(=O)C1CC1 | > 100 µM | > 100 µM | 78 µM | > 100 µM | > 100 µM | > 100 µM | 840 | 390 | 0.8 | 0.7 | 0.0046 µM | 0.01 µM | 1.3 | < 0.001 µM | 0.017 µM | 7.8 | 7.2 | 0.045 µM | 0.1 µM | >77 | IC90 [3]: > 100 µM; IC50 [5]: > 100 µM; EC50 [17]: > 1 µM; EC90 [17]: > 1 µM; EC50 [18]: 2.4 µM; EC90 [18]: 11 µM; EC50 [19]: > 1 µM; EC90 [19]: > 1 µM; Ratio [20]: >77; Ratio EC50 [21]: 150; EC50 [22]: 0.91 µM; EC90 [22]: > 1 µM; EC50 [23]: 0.0062 µM; EC90 [23]: 0.013 µM
2 | CCC[C@H](NC(=O)[C@@H]1[C@H]2CCC[C@H]2CN1C(=O)[C@@H](NC(=O)[C@@H](NC(=O)c1cnccn1)C1CCCCC1)C(C)(C)C)C(=O)C(=O)NC1CC1 | < 1 µM | < 1 µM | > 100 µM | > 100 µM | 8.7 µM | > 100 µM | 0.9 | 1 | 1.9 | 3.3 | 0.2 µM | 1.5 µM | 66 | 2.2 µM | 52 µM | 6.5 | 8.5 | 0.51 µM | 5.1 µM | 0.9 | Ratio EC50 [24]: 37; Ratio EC50 [25]: 1.3; EC50 [17]: 0.08 µM; EC90 [17]: 0.74 µM; Ratio [26]: 11; EC50 [18]: 0.58 µM; EC90 [18]: 0.69 µM; Ratio EC50 [27]: 13; EC50 [19]: 0.8 µM; EC90 [19]: 8.3 µM; Ratio [20]: >130; Ratio EC50 [21]: 780; EC50 [22]: 46 µM; EC90 [22]: > 100 µM; EC50 [23]: 0.06 µM; EC90 [23]: 0.78 µM; CC50 [28]: > 10 µM; EC50 [29]: 0.4 µM; EC90 [29]: 0.9 µM

From ChEMBL document CHEMBL2440035, “Azetidines and spiro azetidines as novel P2 units in hepatitis C virus NS3 protease inhibitors” (Bioorg Med Chem Lett, 2013)
